The values that follow come from ChEMBL document CHEMBL1129245, “N-heteroaryl-2-phenyl-3-(benzyloxy)piperidines: a novel class of potent orally active human NK1 antagonists” (J Med Chem, 1996).

Bounds are passed on as bounds.

Series [1] is described as follows: Bioavailability in rat. It counts as ADME, organism-based. Conditions: in vivo.
For series [2], the system named is Rattus norvegicus. Put plainly: Plasma concentration of 3 mg/kg iv after 0.25 hr in rats. It counts as ADME, organism-based. The arrangement: dose 3 mg/kg, route intravenous. To be noted: in vivo. Put shortly: (§1)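 Rats given compound intravenously and orally in solution. Three rats per time point sampled for plasma drug levels. Pharmacokinetic parameters calculated from the plasma concentration–time data using standard equations. Data reported as mean ± SEM.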

The subject of series [3] is Rattus norvegicus. Put plainly: Plasma concentration after 3 mg/kg peroral dosing in rat at 8 hr. It counts as ADME, organism-based. Details: dose 3 mg/kg, route oral. To be noted: in vivo, po.
For series [4], the target named is Substance-P receptor (Homo sapiens, UniProt P25103). Description: Displacement of [125 I]-Tyr8 SP from the cloned human Tachykinin receptor 1 expressed in CHO cells. It counts as cell-based.
Series [5] concerns Rattus norvegicus. Put plainly: Plasma concentration after 3 mg/kg peroral dosing in rat at 2 hr. In kind it is ADME, organism-based. Conditions: in vivo, po. Details: dose 3 mg/kg, route oral.
Series [6] is described as follows: Plasma volume of distribution of the 3 mg/kg in rat. Details: dose 3 mg/kg. In kind it is ADME, organism-based. Put shortly: as §1
For series [7], the system named is Rattus norvegicus. Put plainly: Plasma concentration after 3 mg/kg peroral dosing in rat at 0.25 hr. In kind it is ADME, organism-based. The arrangement: dose 3 mg/kg, route oral. To be noted: in vivo, po.
For series [8], the system named is Rattus norvegicus. Put plainly: Plasma concentration of 3 mg/kg iv after 1 hr in rats. It counts as ADME, organism-based. Details: dose 3 mg/kg, route intravenous. To be noted: in vivo. Put shortly:
as §1

Series [9] relates to Rattus norvegicus. Put plainly: Plasma concentration of 3 mg/kg iv after 6 hr in rats. In kind it is ADME, organism-based. The arrangement: dose 3 mg/kg, route intravenous. To be noted: in vivo. The gist of the method:
as §1

Series [10] has as its system Rattus norvegicus. Description: Plasma concentration of 3 mg/kg iv after 4 hr in rats. Details: dose 3 mg/kg, route intravenous. Conditions: in vivo. It counts as ADME, organism-based. The gist of the method: as §1
For series [11], the system named is Rattus norvegicus. Put plainly: Plasma concentration of 3 mg/kg iv after 0.5 hr in rats. In kind it is ADME, organism-based. The arrangement: dose 3 mg/kg, route intravenous. To be noted: in vivo. Put shortly:
as §1

Series [12] deals with Rattus norvegicus. Put plainly: Plasma concentration after 3 mg/kg peroral dosing in rat at 0.5 hr. In kind it is ADME, organism-based. Conditions: in vivo, po. The arrangement: dose 3 mg/kg, route oral.
Series [13] deals with Rattus norvegicus. Description: Plasma concentration after 3 mg/kg peroral dosing in rat at 6 hr. The arrangement: dose 3 mg/kg, route oral. In kind it is ADME, organism-based. Conditions: in vivo, po.
Series [14] relates to Rattus norvegicus. Description: Plasma concentration after 3 mg/kg peroral dosing in rat at 4 hr. It counts as ADME, organism-based. The arrangement: dose 3 mg/kg, route oral. To be noted: in vivo, po.
The test system of series [15] is Rattus norvegicus. Description: Plasma concentration after 3 mg/kg peroral dosing in rat at 0.083 h. To be noted: in vivo, po. The arrangement: dose 3 mg/kg, route oral. In kind it is ADME, organism-based.
The test system of series [16] is Rattus norvegicus. Description: Plasma concentration after 3 mg/kg peroral dosing in rat at 1 hr. Details: dose 3 mg/kg, route oral. It counts as ADME, organism-based. Conditions: in vivo, po.
In series [17] the test system is Rattus norvegicus. Description: Plasma concentration of 3 mg/kg iv after 2 hr in rats. It counts as ADME, organism-based. The arrangement: dose 3 mg/kg, route intravenous. Conditions: in vivo. The gist of the method: as §1
Series [18] in a line: Plasma clearance after intravenous administration iv dosing of 3 mg/kg in rat. It counts as ADME, organism-based. The arrangement: dose 3 mg/kg, route intravenous.

Sequence of Substance-P receptor (P25103 whole entry): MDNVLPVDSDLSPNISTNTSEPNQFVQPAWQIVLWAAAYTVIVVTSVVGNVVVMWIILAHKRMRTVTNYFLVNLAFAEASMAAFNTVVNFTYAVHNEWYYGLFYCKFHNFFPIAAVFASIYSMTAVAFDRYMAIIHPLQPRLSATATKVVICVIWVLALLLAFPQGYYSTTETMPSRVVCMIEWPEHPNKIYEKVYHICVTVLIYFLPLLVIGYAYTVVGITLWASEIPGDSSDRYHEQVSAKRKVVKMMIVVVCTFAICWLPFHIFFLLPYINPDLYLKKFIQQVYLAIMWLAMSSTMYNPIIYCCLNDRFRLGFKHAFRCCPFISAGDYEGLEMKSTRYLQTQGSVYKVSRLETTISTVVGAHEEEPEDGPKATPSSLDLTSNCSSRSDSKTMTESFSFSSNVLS

On to `FC(F)(F)c1cc(CO[C@H]2CCCN(Cc3nnc[nH]3)[C@H]2c2ccccc2)cc(C(F)(F)F)c1`, for which the bioavailability in series [1] worked out at 18%. Further, the Concentration in series [2] is 826 ng/mL; in series [3], under 10 ng/mL; in series [5] it was 36.9 ng/mL; in [7] it was 116 ng/mL; in series [8] it was 304 ng/mL; in series [9], under 10 ng/mL. The Concentration is 13.2 ng/mL in [10]; 581 ng/mL in [11]; 35.1 ng/mL in [12]; under 10 ng/mL in series [13]; 11.2 ng/mL in [14]; 40.1 ng/mL in series [15]. Moreover, the Concentration in series [16] was 33.7 ng/mL; in series [17], 71.3 ng/mL. Besides, the IC50 in series [4] came to 0.22 nM. Moreover, in [6], the Vd is 2.6 L/kg. The same compound gave a clearance in [18] of 44 mL/min/kg.
